According to publication PMC3855573 (Biochemistry, 2013):
“And” between values parts separate entries of the source, which are not always exact repeats. Equal values may be shown once. Read-outs that look alike come from different tables or passages of the source.

What was measured:
[1] = molecular target: MV FlAsH (Gallus gallus, UniProt Q02440, D297C/G292C/I296C/S293C/V295G); assay: Actin-activated steady-state ATPase, NADH coupled assay; format: biochemical, chicken; settings: 20 μM actin, 25°C
[2] = molecular target: acto-MV FlAsH (Gallus gallus, UniProt Q02440, D297C/G292C/I296C/S293C/V295G); assay: Mg dependence of ADP release rate constants; format: binding, chicken; settings: read-out: KD.Mg, Eq. 14
Summary of the method: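 Acto-MV FlAsH·mantdADP (final 0.25 μM MV FlAsH, 0.5 μM actin, 10 μM mantdADP) stopped-flow mixed with 1 mM ATP at 25°C. Buffer: K50TCEP, pH 7.0, with 0.5–10 mM MgCl2; free Mg calculated from stability constants. FRET read with 365 nm excitation and 515 nm long-pass emission. Biexponential rate constants vs free Mg fitted to Eq. 14 to extrapolate Mg-free and Mg-saturated values and KD.Mg.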

[3] = read-out: KD of Mg for free ADP; previously determined; cited from earlier work

## O=C(O)CN(CCN(CC(=O)O)CC(=O)O)CC(=O)O [EDTA, reference compound]
[1]; K50 buffer containing 4 mM EDTA (Mg free)
  actin-activated ATPase rate: 0.06 s⁻¹

## [Mg+2] [Mg, magnesium]
[2]; actomyosin V strong ADP binding conformation
  Kd: 900 ± 400 µM
[2]; actomyosin V weak ADP binding conformation
  Kd: 600 ± 300 µM
[1]; high free Mg (3–9 mM) versus low free Mg (0.1–0.3 mM)
  reduction in actin-activated ATPase activity: 50–60% and 60%
[3]
  Kd: 350 ± 300 µM
